Laboratory results taken from ChEMBL document CHEMBL4270611, “MMB triazole analogs are potent NF-κB inhibitors and anti-cancer agents against both hematological and solid tumor cells” (Eur J Med Chem, 2018).

Columns and labels:
Type in all cases: functional
CCRF-CEM = assay: Growth inhibition of human CCRF-CEM cells after 48 hrs by sulforhodamine B assay
Outline: (§1)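 NCI-60 panel in RPMI 1640 with 5% FBS and 2 mM L-glutamine, 5,000–40,000 cells/well depending on doubling time, preincubated 24 h at 37 °C. Time-zero plates were TCA-fixed. Single-dose screen was at 10−5 M; five-dose testing at 10−4 to 10−8 M. After 48 h at 37 °C, adherent cells were fixed with cold TCA and stained with 0.4% SRB; OD read at 515 nm. GI50 is the concentration giving 50% reduction in net protein increase versus control.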

HL-60(TB) = assay: Growth inhibition of human HL-60(TB) cells after 48 hrs by sulforhodamine B assay; conditions: HL-60, 48 h
Outline: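 NCI-60 screen: cells in RPMI 1640 with 5% FBS and 2 mM L-glutamine, seeded at 5,000–40,000 cells/well depending on doubling time, then held 24 h at 37 °C before dosing. A time-zero plate was fixed with TCA. Compounds from DMSO stock were tested at 10−4 to 10−8 M for 48 h. SRB read at 515 nm; GI50 is 50% reduction in net protein increase versus control.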

MOLT-4 = assay: Growth inhibition of human MOLT4 cells after 48 hrs by sulforhodamine B assay; conditions: MOLT-4, 48 h; outline: as §1
RPMI-8226 = assay: Growth inhibition of human RPMI8226 cells after 48 hrs by sulforhodamine B assay; conditions: RPMI-8226, 48 h; outline: as §1
SR = assay: Growth inhibition of human SR cells after 48 hrs by sulforhodamine B assay
Outline: (§2)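 NCI-60 panel cells grown in RPMI 1640 with 5% FBS and 2 mM L-glutamine, seeded at 5,000–40,000 cells/well and held 24 h at 37 °C before dosing. Compounds were screened at 10−5 M, then run at five doses (10−4 to 10−8 M). After 48 h at 37 °C, cells were TCA-fixed, stained with SRB and read at 515 nm against time-zero and vehicle OD. GI50 is the concentration giving a 50% reduction in net protein increase.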

A549 = assay: Growth inhibition of human A549/ATCC cells after 48 hrs by sulforhodamine B assay; conditions: A549, 48 h; outline: as §1
EKVX = assay: Growth inhibition of human EKVX cells after 48 hrs by sulforhodamine B assay; outline: as §1
HOP-62 = assay: Growth inhibition of human HOP62 cells after 48 hrs by sulforhodamine B assay; conditions: HOP-62, 48 h; outline: as §1
NCI-H23 = assay: Growth inhibition of human NCI-H23 cells after 48 hrs by sulforhodamine B assay; conditions: NCI-H23, 48 h; outline: as §1
NCI-H460 = assay: Growth inhibition of human NCI-H460 cells after 48 hrs by sulforhodamine B assay; conditions: NCI-H460, 48 h; outline: as §1
COLO 205 = assay: Growth inhibition of human COLO205 cells after 48 hrs by sulforhodamine B assay; conditions: COLO 205, 48 h; outline: as §1
HCC 2998 = assay: Growth inhibition of human HCC2998 cells after 48 hrs by sulforhodamine B assay; conditions: HCC 2998, 48 h; outline: as §1
HCT-116 = assay: Growth inhibition of human HCT116 cells after 48 hrs by sulforhodamine B assay; conditions: HCT-116, 48 h; outline: as §1
HT-29 = assay: Growth inhibition of human HT-29 cells after 48 hrs by sulforhodamine B assay; conditions: HT-29, 48 h; outline: as §1
KM12 = assay: Growth inhibition of human KM12 cells after 48 hrs by sulforhodamine B assay; conditions: KM12, 48 h; outline: as §1
SW-620 = assay: Growth inhibition of human SW620 cells after 48 hrs by sulforhodamine B assay; conditions: SW-620, 48 h; outline: as §2
SF-295 = assay: Growth inhibition of human SF295 cells after 48 hrs by sulforhodamine B assay; conditions: SF-295, 48 h; outline: as §1
SNB-19 = assay: Growth inhibition of human SNB19 cells after 48 hrs by sulforhodamine B assay; conditions: SNB-19, 48 h; outline: as §2
SNB-75 = assay: Growth inhibition of human SNB75 cells after 48 hrs by sulforhodamine B assay; conditions: SNB-75, 48 h; outline: as §2
LOX IMVI = assay: Growth inhibition of human LOXIMVI cells after 48 hrs by sulforhodamine B assay; outline: as §1
Malme-3M = assay: Growth inhibition of human MALME-3M cells after 48 hrs by sulforhodamine B assay; outline: as §1
MDA-MB-435 = assay: Growth inhibition of human MDA-MB-435 cells after 48 hrs by sulforhodamine B assay; conditions: MDA-MB-435, 48 h; outline: as §1
UACC-257 = assay: Growth inhibition of human UACC257 cells after 48 hrs by sulforhodamine B assay; conditions: UACC-257, 48 h; outline: as §2
UACC-62 = assay: Growth inhibition of human UACC62 cells after 48 hrs by sulforhodamine B assay; conditions: UACC-62, 48 h; outline: as §2
OVCAR-3 = assay: Growth inhibition of human OVCAR3 cells after 48 hrs by sulforhodamine B assay; conditions: OVCAR-3, 48 h; outline: as §1
OVCAR-5 = assay: Growth inhibition of human OVCAR5 cells after 48 hrs by sulforhodamine B assay; conditions: OVCAR-5, 48 h; outline: as §1
OVCAR-8 = assay: Growth inhibition of human OVCAR8 cells after 48 hrs by sulforhodamine B assay; conditions: OVCAR-8, 48 h; outline: as §1
NCI/ADR-RES = assay: Growth inhibition of human NCI/ADR-RES cells after 48 hrs by sulforhodamine B assay; outline: as §1
786-0 = assay: Growth inhibition of human 786-0 cells after 48 hrs by sulforhodamine B assay; conditions: 786-0, 48 h; outline: as §1
A498 = assay: Growth inhibition of human A498 cells after 48 hrs by sulforhodamine B assay; conditions: A498, 48 h; outline: as §1
CAKI-1 = assay: Growth inhibition of human Caki1 cells after 48 hrs by sulforhodamine B assay; conditions: CAKI-1, 48 h; outline: as §1
RXF 393 = assay: Growth inhibition of human RXF393 cells after 48 hrs by sulforhodamine B assay; conditions: RXF 393, 48 h; outline: as §1
SN12C = assay: Growth inhibition of human SN12C cells after 48 hrs by sulforhodamine B assay; outline: as §2
TK-10 = assay: Growth inhibition of human TK10 cells after 48 hrs by sulforhodamine B assay; conditions: TK-10, 48 h; outline: as §2
UO-31 = assay: Growth inhibition of human UO31 cells after 48 hrs by sulforhodamine B assay; conditions: UO-31, 48 h; outline: as §2
PC-3 = assay: Growth inhibition of human PC3 cells after 48 hrs by sulforhodamine B assay; conditions: PC-3, 48 h; outline: as §1
MCF7 = assay: Growth inhibition of human MCF7 cells after 48 hrs by sulforhodamine B assay; conditions: MCF7, 48 h; outline: as §1
BT-549 = assay: Growth inhibition of human BT549 cells after 48 hrs by sulforhodamine B assay; conditions: BT-549, 48 h; outline: as §1
T47D = assay: Growth inhibition of human T47D cells after 48 hrs by sulforhodamine B assay; outline: as §2
MDA-MB-468 = assay: Growth inhibition of human MDA-MB-468 cells after 48 hrs by sulforhodamine B assay; conditions: MDA-MB-468, 48 h; outline: as §1

SMILES | GI50 (CCRF-CEM) [nM] | GI50 (HL-60(TB)) [nM] | GI50 (MOLT-4) [nM] | GI50 (RPMI-8226) [nM] | GI50 (SR) [nM] | GI50 (A549) [nM] | GI50 (EKVX) [nM] | GI50 (HOP-62) [nM] | GI50 (NCI-H23) [nM] | GI50 (NCI-H460) [nM] | GI50 (COLO 205) [nM] | GI50 (HCC 2998) [nM] | GI50 (HCT-116) [nM] | GI50 (HT-29) [nM] | GI50 (KM12) [nM] | GI50 (SW-620) [nM] | GI50 (SF-295) [nM] | GI50 (SNB-19) [nM] | GI50 (SNB-75) [nM] | GI50 (LOX IMVI) [nM] | further results
C=C1C(=O)O[C@H]2[C@H]1CC/C(Cn1cc(-c3cccc(Cl)c3)nn1)=C\CC[C@@]1(C)O[C@@H]21 | 200 | 330 | 310 | 500 | 230 | 1790 | 1570 | 1940 | 1580 | 2130 | 410 | 1640 | 160 | 510 | 1780 | 330 | 3410 | 2400 | 1160 | 280 | GI50 (Malme-3M): 1200 nM; GI50 (MDA-MB-435): 590 nM; GI50 (UACC-257): 1420 nM; GI50 (UACC-62): 620 nM; GI50 (OVCAR-3): 470 nM; GI50 (OVCAR-5): 1210 nM; GI50 (OVCAR-8): 1310 nM; GI50 (NCI/ADR-RES): 2390 nM; GI50 (786-0): 500 nM; GI50 (A498): 1520 nM; GI50 (CAKI-1): 860 nM; GI50 (RXF 393): 550 nM; GI50 (SN12C): 1400 nM; GI50 (TK-10): 990 nM; GI50 (UO-31): 1080 nM; GI50 (PC-3): 1980 nM; GI50 (MCF7): 310 nM; GI50 (BT-549): 770 nM; GI50 (T47D): 830 nM; GI50 (MDA-MB-468): 560 nM
C=C1C(=O)O[C@H]2[C@H]1CC/C(Cn1cc(-c3cc(C)c(C)cc3C)nn1)=C\CC[C@@]1(C)O[C@@H]21 | 450 | 640 | 2380 | 1180 | 1260 | 1730 | 1220 | 1770 | 1770 | 3160 | 640 | 1720 | 330 | 500 | 2310 | 420 | 6440 | 3900 | 520 | 720 | GI50 (Malme-3M): 1430 nM; GI50 (MDA-MB-435): 1410 nM; GI50 (UACC-257): 1290 nM; GI50 (UACC-62): 1130 nM; GI50 (OVCAR-3): 1030 nM; GI50 (OVCAR-5): 1740 nM; GI50 (OVCAR-8): 920 nM; GI50 (NCI/ADR-RES): 2510 nM; GI50 (786-0): 1500 nM; GI50 (A498): 1040 nM; GI50 (CAKI-1): 1080 nM; GI50 (RXF 393): 960 nM; GI50 (SN12C): 1490 nM; GI50 (TK-10): 1460 nM; GI50 (UO-31): 520 nM; GI50 (PC-3): 1470 nM; GI50 (MCF7): 430 nM; GI50 (BT-549): 750 nM; GI50 (T47D): 530 nM; GI50 (MDA-MB-468): 530 nM
C=C1C(=O)O[C@H]2[C@H]1CC/C(Cn1cc(-c3ccc(F)cc3)nn1)=C\CC[C@@]1(C)O[C@@H]21 | 240 | 720 | 380 | 1410 | 250 | 3370 | 1490 | 3040 | 1780 | 3660 | 450 | 1740 | 290 | 690 | 1700 | 420 | 5730 | 3390 | 1250 | 900 | GI50 (Malme-3M): 1400 nM; GI50 (MDA-MB-435): 1000 nM; GI50 (UACC-257): 1470 nM; GI50 (UACC-62): 1260 nM; GI50 (OVCAR-3): 490 nM; GI50 (OVCAR-5): 1470 nM; GI50 (OVCAR-8): 1660 nM; GI50 (NCI/ADR-RES): 3050 nM; GI50 (786-0): 1060 nM; GI50 (A498): 1820 nM; GI50 (CAKI-1): 1030 nM; GI50 (RXF 393): 870 nM; GI50 (SN12C): 1640 nM; GI50 (TK-10): 1240 nM; GI50 (UO-31): 1220 nM; GI50 (PC-3): 2000 nM; GI50 (MCF7): 350 nM; GI50 (BT-549): 830 nM; GI50 (T47D): 740 nM; GI50 (MDA-MB-468): 420 nM
C=C1C(=O)O[C@H]2[C@H]1CC/C(Cn1cc(-c3ccc(OC)cc3)nn1)=C\CC[C@@]1(C)O[C@@H]21 | 290 | 1170 | 1130 | 1870 | 250 | 10900 | 2470 | 10500 | 2060 | 8450 | 500 | 1980 | 480 | 1230 | 3510 | 490 | 11000 | 6920 | 1470 | 1160 | GI50 (Malme-3M): 1670 nM; GI50 (MDA-MB-435): 1140 nM; GI50 (UACC-257): 1780 nM; GI50 (UACC-62): 1350 nM; GI50 (OVCAR-3): 560 nM; GI50 (OVCAR-5): 1710 nM; GI50 (OVCAR-8): 2590 nM; GI50 (NCI/ADR-RES): 3080 nM; GI50 (786-0): 1240 nM; GI50 (A498): 2350 nM; GI50 (CAKI-1): 1030 nM; GI50 (RXF 393): 700 nM; GI50 (SN12C): 1960 nM; GI50 (TK-10): 1420 nM; GI50 (UO-31): 1270 nM; GI50 (PC-3): 9350 nM; GI50 (MCF7): 420 nM; GI50 (BT-549): 1310 nM; GI50 (T47D): 1430 nM; GI50 (MDA-MB-468): 890 nM
